{"data": "Measurements gathered from unrelated publications", "note": "Compare with care: the assays were run in different laboratories."}
{"SMILES": "C[C@]12CC[C@H](n3ccnc3)CC1=CC[C@@H]1[C@@H]2CC[C@]2(C)C(n3cnc4ccccc43)=CC[C@@H]12.Cl", "test system": "male CD-1 mouse, plasma", "conditions": "intravenous, 1 mg/kg", "measurement": "AUC(0-t)", "result": "2040 ng·h/mL"}
{"SMILES": "O=C(NC1CCCCC1)Oc1ccc(-c2ccccc2)cc1", "assay": "metabolic stability", "test system": "male Wistar rat, liver S9", "conditions": "1 µM, pH 7.4", "measurement": "half-life", "result": "19 min"}
{"SMILES": "COc1ncccc1-c1cnn2ccc(N3CCN(C(=O)OC(C)C)CC3)nc12", "test system": "mouse, plasma", "conditions": "oral, 10 mg/kg", "measurement": "bioavailability", "result": "~100%"}
{"SMILES": "O=C(Nc1nccs1)C(c1cc(F)ccc1O)N1Cc2ccc(-c3ccc(N4CCNCC4)cc3)cc2C1=O (centres unmarked)", "test system": "mouse, plasma", "conditions": "oral, 20 mg/kg", "measurement": "bioavailability", "result": "3%"}
{"SMILES": "CCC[C@@](N)(CO)CCc1ccc(OCCCCCC(C)C)cc1", "test system": "mouse, plasma", "conditions": "intravenous, 5 mg/kg", "measurement": "AUC(0-t)", "result": "0.714 µM·h"}
{"SMILES": "Cc1cc(C)nc(Nc2ncc(C(=O)NCCc3c(C)[nH]c4ccccc34)cn2)c1", "assay": "metabolic stability", "test system": "rat, liver microsomes", "conditions": "1 µM", "measurement": "half-life", "result": "3.8 min"}
{"SMILES": "CSc1sc(C)cc1-c1nsc(=O)o1", "assay": "chemical stability", "test system": "culture medium", "measurement": "half-life", "result": "110 min"}
{"SMILES": "NS(=O)(=O)c1ccc(Cc2c(-c3cccc(-c4ccccc4)c3)nn(-c3nc(C(=O)O)cs3)c2C2CC2)cc1", "test system": "male CD-1 mouse, plasma", "conditions": "oral, 50 mg/kg", "measurement": "bioavailability", "result": "~50%"}
{"SMILES": "CCN(CC)CCCC[C@H](NC(=O)[C@H](CC(C)C)NC(=O)[C@H](C)NC(=O)[C@H](Cc1ccccc1)NC(=O)c1ccc(C(C)(C)C)cc1)C(=O)N[C@@H](CO)C(=O)OC", "test system": "male Swiss mouse, plasma", "conditions": "intraperitoneal, 10 mg/kg", "measurement": "bioavailability", "result": "25%"}
{"SMILES": "O=C(NC1CCCCC1)Oc1ccc2ccccc2c1", "assay": "metabolic stability", "test system": "male Wistar rat, liver S9", "conditions": "1 µM, pH 7.4", "measurement": "half-life", "result": "5 min"}
{"SMILES": "Cc1cc(-c2nsc(=O)o2)c(S(C)(=O)=O)s1", "assay": "chemical stability", "test system": "culture medium", "measurement": "half-life", "result": "13.5 min"}
